Source: ChEMBL document CHEMBL2169836 (J Med Chem, 2012)
The source made the active and inactive calls. No cut-off for these calls is given here.

Experiments:
[1] = biological target: T1, Sodium/hydrogen exchanger 1 (Homo sapiens, UniProt P19634); assay: Inhibition of NHE1 in human HT-29 cells assessed as intracellular pH change after 30 mins; type: cell-based
[2] = Volume of distribution at steady state in jugular and femoral vein precannulated Sprague-Dawley rat at 1 mg/kg, iv by LC/MS/MS analysis; type: ADME, organism-based; design: dose 1 mg/kg, route intravenous; conditions: in vivo, read-out: Vdss
[3] = tested on: Rattus norvegicus; assay: Clearance in jugular and femoral vein precannulated Sprague-Dawley rat at 1 mg/kg, iv by LC/MS/MS analysis relative to hepatic blood flow; type: ADME, organism-based, Liver; design: dose 1 mg/kg, route intravenous; conditions: in vivo
[4] = tested on: Caco-2; assay: Efflux ratio of permeability from […] side in human Caco2 cells at 10 uM up to 150 mins; type: ADME, cell-based; conditions: caco-2, 2.5 h
[5] = Mean resident time in jugular and femoral vein precannulated Sprague-Dawley rat at 1 mg/kg, iv by LC/MS/MS analysis; type: ADME, organism-based; design: dose 1 mg/kg, route intravenous; conditions: in vivo
[6] = Oral bioavailability in jugular and femoral vein precannulated Sprague-Dawley rat plasma at 5 mg/kg by LC/MS/MS analysis; type: ADME, organism-based
[7] = Permeability of the compound by PAMPA; type: ADME; conditions: read-out: permeability
Method in brief: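 Donor buffers were set to pH 5.0, 6.2 and 7.4 with NaOH, and ASB7.4 buffer was used as acceptor. Filters (0.45 pore, 125 μm thick) were lipid-coated. A 10 mM DMSO stock was diluted to 41.7 μM in donor buffer. The sandwich was incubated 4 h without stirring. Reference, donor and acceptor concentrations were read in duplicate by UV plate reader, and ratings were assigned from permeation velocity.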

[8] = Metabolic stability in rat liver microsomes at 1 uM up to 60 mins by LC/MS/MS analysis relative to hepatic blood flow; type: ADME, Microsome; conditions: read-out: Stability
[9] = biological target: Voltage-gated inwardly rectifying potassium channel KCNH2 (Homo sapiens, UniProt Q12809); assay: Inhibition of human ERG expressed in HEK 293 cells by PatchXpress assay; type: cell-based, HEK293
Sequence of Voltage-gated inwardly rectifying potassium channel KCNH2 (Q12809 whole entry): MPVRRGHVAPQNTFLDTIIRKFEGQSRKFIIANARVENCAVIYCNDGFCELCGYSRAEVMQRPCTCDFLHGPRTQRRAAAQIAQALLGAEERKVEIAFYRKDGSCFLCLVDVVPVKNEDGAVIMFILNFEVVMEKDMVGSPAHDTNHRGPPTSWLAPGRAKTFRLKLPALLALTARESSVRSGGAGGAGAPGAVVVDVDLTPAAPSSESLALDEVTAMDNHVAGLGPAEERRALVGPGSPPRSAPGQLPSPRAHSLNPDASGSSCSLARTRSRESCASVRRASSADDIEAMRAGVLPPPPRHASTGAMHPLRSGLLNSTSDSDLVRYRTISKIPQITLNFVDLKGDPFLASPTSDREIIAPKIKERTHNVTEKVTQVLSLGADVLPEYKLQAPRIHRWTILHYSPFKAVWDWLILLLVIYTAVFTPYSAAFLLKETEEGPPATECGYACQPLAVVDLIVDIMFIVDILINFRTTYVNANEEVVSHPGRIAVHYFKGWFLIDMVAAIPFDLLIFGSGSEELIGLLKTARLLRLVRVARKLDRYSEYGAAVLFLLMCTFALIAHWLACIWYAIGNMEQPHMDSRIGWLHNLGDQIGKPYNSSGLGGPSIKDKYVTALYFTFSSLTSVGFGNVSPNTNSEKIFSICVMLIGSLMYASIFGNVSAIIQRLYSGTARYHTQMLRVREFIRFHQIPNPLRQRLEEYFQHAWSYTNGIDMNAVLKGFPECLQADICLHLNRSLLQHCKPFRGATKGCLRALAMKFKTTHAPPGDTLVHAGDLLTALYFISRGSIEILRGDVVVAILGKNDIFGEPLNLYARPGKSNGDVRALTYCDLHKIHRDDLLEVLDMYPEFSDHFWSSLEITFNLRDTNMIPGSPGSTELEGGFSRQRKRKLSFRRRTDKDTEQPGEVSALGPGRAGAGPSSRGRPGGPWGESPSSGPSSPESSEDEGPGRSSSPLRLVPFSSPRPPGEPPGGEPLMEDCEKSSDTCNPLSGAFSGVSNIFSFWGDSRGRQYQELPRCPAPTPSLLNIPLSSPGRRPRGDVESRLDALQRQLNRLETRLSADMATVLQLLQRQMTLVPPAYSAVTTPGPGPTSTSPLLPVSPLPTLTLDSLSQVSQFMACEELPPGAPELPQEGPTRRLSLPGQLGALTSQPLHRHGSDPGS

[10] = biological target: Cytochrome P450 2D6 (Homo sapiens, UniProt P10635); assay: Inhibition of CYP2D6 in human liver microsomes using 3-[2-(N,N-diethyl-N-methylamino)ethyl]-7- methoxy-4-methylcoumarin as substrate after 45 mins by LC/MS/MS analysis; type: ADME, Microsome
Sequence of Cytochrome P450 2D6 (P10635 whole entry): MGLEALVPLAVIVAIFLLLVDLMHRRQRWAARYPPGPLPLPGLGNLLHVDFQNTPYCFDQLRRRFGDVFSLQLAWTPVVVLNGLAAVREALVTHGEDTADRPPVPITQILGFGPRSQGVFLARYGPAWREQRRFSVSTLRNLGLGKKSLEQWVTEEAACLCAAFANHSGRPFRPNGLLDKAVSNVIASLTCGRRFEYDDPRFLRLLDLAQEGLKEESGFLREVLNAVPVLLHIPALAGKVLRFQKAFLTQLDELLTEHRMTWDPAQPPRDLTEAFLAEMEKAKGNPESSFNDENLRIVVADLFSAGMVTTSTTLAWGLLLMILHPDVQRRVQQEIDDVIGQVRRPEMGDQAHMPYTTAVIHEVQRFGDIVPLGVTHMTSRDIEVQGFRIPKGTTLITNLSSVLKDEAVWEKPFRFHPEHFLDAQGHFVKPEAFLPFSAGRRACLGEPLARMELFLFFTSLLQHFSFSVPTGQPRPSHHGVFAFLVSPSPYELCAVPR

[11] = biological target: Cytochrome P450 2C9 (Homo sapiens, UniProt P11712); assay: Inhibition of CYP2C9 in human liver microsomes using 7-methoxy-4-(trifluoromethyl)-coumarin as substrate after 45 mins by LC/MS/MS analysis; type: ADME, Microsome
Sequence of Cytochrome P450 2C9 (P11712 whole entry): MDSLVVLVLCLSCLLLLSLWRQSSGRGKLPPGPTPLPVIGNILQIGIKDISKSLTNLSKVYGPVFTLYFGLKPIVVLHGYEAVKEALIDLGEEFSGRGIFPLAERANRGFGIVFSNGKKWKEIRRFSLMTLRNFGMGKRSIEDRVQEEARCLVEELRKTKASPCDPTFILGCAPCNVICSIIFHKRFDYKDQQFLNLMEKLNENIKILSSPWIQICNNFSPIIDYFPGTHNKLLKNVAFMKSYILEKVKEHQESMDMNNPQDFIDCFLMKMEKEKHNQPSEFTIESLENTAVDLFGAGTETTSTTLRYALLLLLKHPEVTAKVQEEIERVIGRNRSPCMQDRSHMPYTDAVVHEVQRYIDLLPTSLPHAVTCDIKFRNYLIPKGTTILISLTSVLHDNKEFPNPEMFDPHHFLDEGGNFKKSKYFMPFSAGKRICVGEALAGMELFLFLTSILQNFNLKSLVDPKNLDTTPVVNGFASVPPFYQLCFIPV

[12] = Metabolic stability in human liver microsomes at 1 uM up to 60 mins by LC/MS/MS analysis relative to hepatic blood flow; type: ADME, Microsome; conditions: read-out: Stability
[13] = biological target: T2, Cytochrome P450 3A4 (Homo sapiens, UniProt P08684); assay: Inhibition of CYP3A4 in human liver microsomes using 7-benzyloxy-4-(trifluoromethyl)-coumarin as substrate after 30 mins by LC/MS/MS analysis; type: ADME, Microsome
T2 sequence (P08684 whole entry): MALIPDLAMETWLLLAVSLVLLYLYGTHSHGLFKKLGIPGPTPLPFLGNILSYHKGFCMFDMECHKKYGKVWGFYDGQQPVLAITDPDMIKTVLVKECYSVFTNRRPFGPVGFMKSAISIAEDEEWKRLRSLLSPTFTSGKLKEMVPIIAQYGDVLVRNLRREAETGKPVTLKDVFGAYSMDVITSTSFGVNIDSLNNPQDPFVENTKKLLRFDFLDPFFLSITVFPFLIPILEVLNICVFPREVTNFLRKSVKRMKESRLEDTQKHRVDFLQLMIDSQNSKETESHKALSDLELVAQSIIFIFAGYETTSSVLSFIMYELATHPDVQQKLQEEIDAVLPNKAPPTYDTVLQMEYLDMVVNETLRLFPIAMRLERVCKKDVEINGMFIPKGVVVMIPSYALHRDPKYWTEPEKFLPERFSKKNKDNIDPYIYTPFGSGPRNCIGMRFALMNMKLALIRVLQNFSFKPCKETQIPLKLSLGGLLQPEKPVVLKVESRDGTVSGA

[14] = biological target: Cytochrome P450 2C19 (Homo sapiens, UniProt P33261); assay: Inhibition of CYP2C19 in human liver microsomes using 7-ethoxy-3-cyanocoumarin as substrate after 45 mins by LC/MS/MS analysis; type: ADME, Microsome
Sequence of Cytochrome P450 2C19 (P33261 whole entry): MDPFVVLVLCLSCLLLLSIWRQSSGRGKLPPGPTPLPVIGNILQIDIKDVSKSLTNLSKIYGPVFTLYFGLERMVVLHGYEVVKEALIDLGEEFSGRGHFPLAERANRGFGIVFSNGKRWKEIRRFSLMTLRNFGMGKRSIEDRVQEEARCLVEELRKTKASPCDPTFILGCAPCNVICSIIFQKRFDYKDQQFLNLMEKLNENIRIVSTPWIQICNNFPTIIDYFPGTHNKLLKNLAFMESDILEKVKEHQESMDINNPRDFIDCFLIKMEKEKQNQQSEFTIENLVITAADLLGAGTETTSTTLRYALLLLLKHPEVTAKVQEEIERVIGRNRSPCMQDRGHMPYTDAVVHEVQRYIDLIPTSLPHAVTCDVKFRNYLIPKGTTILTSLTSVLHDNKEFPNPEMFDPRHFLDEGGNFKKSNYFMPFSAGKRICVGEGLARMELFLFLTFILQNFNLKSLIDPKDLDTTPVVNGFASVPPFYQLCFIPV

[15] = biological target: T1, Sodium/hydrogen exchanger 1; assay: Inhibition of NHE1 in human HT-29 cells assessed as intracellular pH change after 30 mins in presence of plasma protein; type: cell-based
[16] = Mean resident time in overnight fasted Beagle dog at 1 mg/kg, iv; type: ADME, organism-based, Canis lupus familiaris; design: dose 1 mg/kg, route intravenous; conditions: in vivo
[17] = Oral bioavailability in overnight fasted Beagle dog at 5 mg/kg; type: ADME, organism-based, Canis lupus familiaris; conditions: in vivo
[18] = biological target: T3, Sodium/hydrogen exchanger 3 (Homo sapiens) (UniProt P48764); assay: Inhibition of NHE3 transfected in Chinese hamster PS120 assessed as intracellular pH change up to 16 uM; type: cell-based
T3 sequence (whole entry): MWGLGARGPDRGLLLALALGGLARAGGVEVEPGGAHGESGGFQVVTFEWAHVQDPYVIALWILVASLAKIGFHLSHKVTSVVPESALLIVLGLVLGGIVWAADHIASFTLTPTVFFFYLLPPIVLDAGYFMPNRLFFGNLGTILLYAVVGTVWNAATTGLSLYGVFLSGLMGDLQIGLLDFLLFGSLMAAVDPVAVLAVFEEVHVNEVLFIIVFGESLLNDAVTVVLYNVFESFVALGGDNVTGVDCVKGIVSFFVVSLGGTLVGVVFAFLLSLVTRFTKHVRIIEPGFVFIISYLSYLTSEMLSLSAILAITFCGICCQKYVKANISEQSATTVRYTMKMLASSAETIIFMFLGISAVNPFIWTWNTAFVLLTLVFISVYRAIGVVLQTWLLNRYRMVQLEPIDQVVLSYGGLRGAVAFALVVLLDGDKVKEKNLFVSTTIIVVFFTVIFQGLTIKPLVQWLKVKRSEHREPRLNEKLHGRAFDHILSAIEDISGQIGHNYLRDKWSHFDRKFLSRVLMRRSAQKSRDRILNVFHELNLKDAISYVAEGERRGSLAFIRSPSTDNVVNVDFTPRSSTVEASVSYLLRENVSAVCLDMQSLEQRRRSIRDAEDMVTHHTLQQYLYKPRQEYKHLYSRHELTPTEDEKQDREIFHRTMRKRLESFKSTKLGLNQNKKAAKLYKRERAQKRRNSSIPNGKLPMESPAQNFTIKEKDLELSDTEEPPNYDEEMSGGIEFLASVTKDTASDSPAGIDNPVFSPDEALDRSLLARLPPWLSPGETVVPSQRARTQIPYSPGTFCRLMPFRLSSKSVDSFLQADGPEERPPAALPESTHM

[19] = tested on: Canis familiaris; assay: Clearance in overnight fasted Beagle dog at 1 mg/kg, iv relative to hepatic blood flow; type: ADME, organism-based, Canis lupus familiaris, Liver; design: dose 1 mg/kg, route intravenous; conditions: in vivo
[20] = Volume of distribution at steady state in overnight fasted Beagle dog at 1 mg/kg, iv; type: ADME, organism-based, Canis lupus familiaris; design: dose 1 mg/kg, route intravenous; conditions: in vivo, read-out: Vdss
[21] = tested on: Salmonella typhimurium; assay: Genotoxicity in Salmonella typhimurium TA100 up to 5000 ug/plate by Ames test in the presence of S9 fraction; type: toxicity, organism-based; conditions: salmonella enterica subsp. enterica serovar typhimurium
[22] = tested on: Salmonella typhimurium; assay: Genotoxicity in Salmonella typhimurium TA98 up to 5000 ug/plate by Ames test in the presence of S9 fraction; type: toxicity, organism-based; conditions: salmonella enterica subsp. enterica serovar typhimurium
[23] = tested on: Heart; assay: Inhibition of ischemia reperfusion injury-induced decrease in left ventricular developed pressure in Langendorff isolated perfused Sprague-Dawley rat heart at 100 nM after 30 mins; type: functional; design: scale not given: the % may be the effect or the level left
Method in brief: (§1)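 In the isolated perfused rat heart ischemia-reperfusion model, compound was present in the perfusate. Recovery of left ventricular developed pressure was expressed as % of baseline pressure, 30 min postreperfusion, against vehicle control. Left ventricular end diastolic pressure was also monitored.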

[24] = tested on: Escherichia coli; assay: Genotoxicity in Escherichia coli WP2 expressing uvrA up to 5000 ug/plate by Ames test in absence of S9 fraction; type: toxicity, organism-based
[25] = tested on: Salmonella typhimurium; assay: Genotoxicity in Salmonella typhimurium TA1537 up to 5000 ug/plate by Ames test in the absence of S9 fraction; type: toxicity, organism-based; conditions: salmonella enterica subsp. enterica serovar typhimurium
[26] = biological target: T2, Cytochrome P450 3A4; assay: Activation of CYP3A4 expressed in DPX cells co-transfected with human PXR at 0.1 to 10 uM; type: ADME, cell-based
[27] = tested on: Escherichia coli; assay: Genotoxicity in Escherichia coli WP2 expressing uvrA up to 5000 ug/plate by Ames test in presence of S9 fraction; type: toxicity, organism-based
[28] = tested on: Salmonella typhimurium; assay: Genotoxicity in Salmonella typhimurium TA1535 up to 5000 ug/plate by Ames test in the absence of S9 fraction; type: toxicity, organism-based; conditions: salmonella enterica subsp. enterica serovar typhimurium
[29] = tested on: Salmonella typhimurium; assay: Genotoxicity in Salmonella typhimurium TA1535 up to 5000 ug/plate by Ames test in the presence of S9 fraction; type: toxicity, organism-based; conditions: salmonella enterica subsp. enterica serovar typhimurium
[30] = tested on: Salmonella typhimurium; assay: Genotoxicity in Salmonella typhimurium TA100 up to 5000 ug/plate by Ames test in the absence of S9 fraction; type: toxicity, organism-based; conditions: salmonella enterica subsp. enterica serovar typhimurium
[31] = tested on: HeLa; assay: Cytotoxicity against human HeLa cells up to 100 uM after 24 hrs; type: cell-based
[32] = tested on: U-937; assay: Induction of phopspholipidosis in human U937 cells up to 50 uM after 24 hrs by Nile red flow cytometry assay; type: cell-based; conditions: u-937, 24 h
[33] = tested on: Salmonella typhimurium; assay: Genotoxicity in Salmonella typhimurium TA1537 up to 5000 ug/plate by Ames test in the presence of S9 fraction; type: toxicity, organism-based; conditions: salmonella enterica subsp. enterica serovar typhimurium
[34] = tested on: Salmonella typhimurium; assay: Genotoxicity in Salmonella typhimurium TA98 up to 5000 ug/plate by Ames test in the absence of S9 fraction; type: toxicity, organism-based; conditions: salmonella enterica subsp. enterica serovar typhimurium
[35] = tested on: Heart; assay: Inhibition of ischemia reperfusion injury-induced decrease in left ventricular developed pressure in Langendorff isolated perfused Sprague-Dawley rat heart at 10 nM after 30 mins; type: functional; design: scale not given: the % may be the effect or the level left; method in brief: as §1

T1 sequence (P19634 whole entry): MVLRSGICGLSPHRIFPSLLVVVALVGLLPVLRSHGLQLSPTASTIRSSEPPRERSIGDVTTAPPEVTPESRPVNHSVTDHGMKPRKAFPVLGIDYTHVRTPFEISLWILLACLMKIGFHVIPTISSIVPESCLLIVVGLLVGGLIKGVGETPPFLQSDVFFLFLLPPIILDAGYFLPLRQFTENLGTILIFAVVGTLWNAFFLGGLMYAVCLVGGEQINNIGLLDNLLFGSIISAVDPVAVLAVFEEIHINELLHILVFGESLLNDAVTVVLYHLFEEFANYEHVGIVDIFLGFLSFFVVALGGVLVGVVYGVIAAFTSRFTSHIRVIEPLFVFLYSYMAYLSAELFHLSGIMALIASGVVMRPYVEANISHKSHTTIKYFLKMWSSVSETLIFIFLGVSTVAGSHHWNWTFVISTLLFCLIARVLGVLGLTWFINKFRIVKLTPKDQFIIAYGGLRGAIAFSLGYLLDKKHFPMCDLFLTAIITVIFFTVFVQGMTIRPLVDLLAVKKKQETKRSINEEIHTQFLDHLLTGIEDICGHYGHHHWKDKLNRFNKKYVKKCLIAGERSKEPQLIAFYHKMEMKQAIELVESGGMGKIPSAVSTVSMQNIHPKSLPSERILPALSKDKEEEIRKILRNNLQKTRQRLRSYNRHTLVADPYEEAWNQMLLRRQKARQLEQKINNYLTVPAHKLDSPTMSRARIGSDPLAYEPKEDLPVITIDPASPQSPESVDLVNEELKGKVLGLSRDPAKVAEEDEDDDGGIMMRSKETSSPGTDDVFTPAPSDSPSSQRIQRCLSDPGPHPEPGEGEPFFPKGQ

Compound	IC50 [1] [µM]	Vd [2] [L/kg]	CL [3] [%]	MRT [5] [h]	bioavailability [6] [%]	Papp [7] [×10⁻⁶ cm/s]	hepatic extraction ratio at 1 h, 1 µM [8]	IC50 [9] [µM]	IC50 [10] [µM]	IC50 [11] [µM]	hepatic extraction ratio at 1 h, 1 µM [12]	IC50 [13] [µM]	IC50 [14] [µM]	inhibition [15]	MRT [16] [h]	bioavailability [17] [%]	CL [19] [%]	further results
CCC(=O)N1CCC(c2cc(C)c(C(=O)NC(=N)N)cc2S(C)(=O)=O)CC1	0.015	0.95	54	0.3	1													Ratio [4]: 14
N#Cc1ccc(C(=O)N2CCC(c3ccc(C(=O)NC(=N)N)cc3C(F)(F)F)CC2)cc1		6.5	19	8.5		≥ 2	0.2	4	> 30	13	< 0.11	11	15					
N=C(N)NC(=O)c1ccc(N2CCC(NC(=O)c3ccc[nH]3)C2)c(C(F)(F)F)c1 (racemic)	0.036													Active				
CCC(=O)N1CCC(c2ccc(C(=O)NC(=N)N)cc2C(F)(F)F)CC1	0.011	1	4.4	5.3	49	≥ 2									14	49	8.1	inhibition [18]: inactive; Vd [20]: 2 L/kg
COCC(=O)N1CCC(c2ccc(C(=O)NC(=N)N)cc2C(F)(F)F)CC1	0.01	1.3	21	1.4		≥ 2	0.36	> 30	> 30	25	0.06	> 30	8					
CC(=O)N1CCC(c2ccc(C(=O)NC(=N)N)cc2C(F)(F)F)CC1 [BI 9627]	0.006	0.76	5.7	3.2	73	≥ 2	0.11	> 30	> 30	> 30	< 0.11	> 30	> 30		6.2	33	13	Activity [21]: Non-toxic; Activity [22]: Non-toxic; Activity [23]: 100%; Activity [24]: Non-toxic; Activity [25]: Non-toxic; Activity [26]: Not Active; Activity [27]: Non-toxic; Activity [28]: Non-toxic; Activity [29]: Non-toxic; Activity [30]: Non-toxic; Activity [31]: Non-toxic; Activity [32]: Non-toxic; Activity [33]: Non-toxic; Activity [34]: Non-toxic; inhibition [18]: inactive; Activity [35]: 36%; Vd [20]: 1.4 L/kg
N#Cc1cccc(C(=O)N2CCC(c3ccc(C(=O)NC(=N)N)cc3C(F)(F)F)CC2)c1	0.035	4.9	16	3.3	72	≥ 2	< 0.056	> 30	> 30	19	< 0.11	22	7		17	36	18	
Cn1ccnc1C(=O)N1CCC(c2ccc(C(=O)NC(=N)N)cc2C(F)(F)F)CC1	0.014	1.4	31	1		≥ 2	0.12	> 30	> 30	18	0.47	26	16					
N=C(N)NC(=O)c1ccc(N2CCCC(NC(=O)c3ccc[nH]3)C2)c(C(F)(F)F)c1 (racemic)	0.172													Active				
N=C(N)NC(=O)c1ccc(N2CCC(NC(=O)c3ccc[nH]3)CC2)c(C(F)(F)F)c1	0.041													Active				
